Laboratory results published in article PMC12780242 (Scientific Reports, 2025).
Read-outs that look alike come from different tables or passages of the source.

Experiments:
AGC = conditions: cited from earlier work
CDT1 = CDT1 immunohistochemistry in endoscopic tumor biopsies; assay type: in vivo, human
Summary of the method: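 Endoscopic tumor biopsies from gastric cancer patients, taken at screening and on day 2 after a single lead-in dose of pevonedistat given alone on day 1. Formalin-fixed paraffin-embedded sections stained by immunohistochemistry with a monoclonal anti-CDT1 antibody. Read-out is CDT1-positive cells.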

[1] = Phase II trials for other cancers; cited from earlier work
gastric cancer cells = conditions: preclinical studies; cited from earlier work
[2] = test system: patients with unresectable advanced or recurrent gastric cancer (AGC); assay: Dose-finding cohort; assay type: in vivo, human; conditions: in combination with CapeOX
Summary of the method: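 Open-label multicenter phase I with standard 3 + 3 escalation. Pevonedistat dose levels were 20, 15 and 10 mg/m2. There was a single-agent lead-in dose on day 1, then a 7-day interval. Each 3-week cycle gave oxaliplatin 130 mg/m2 on day 1, oral capecitabine 1000 mg/m2/day twice daily about 12 h apart for 14 days, and pevonedistat on days 1, 3 and 5. The DLT window ran from the first lead-in dose to day 35 or the start of cycle 2, whichever came first. The RD also weighed adverse events in later cycles.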

[3] = third-line or later treatment of AGC
[4] = after failure of ≥ 2 chemotherapy regimens, pivotal Phase III trials

| Compound | Patients experiencing disease progression as their best response (AGC; [3]) | Response rates (AGC; [3]) | Cullin–RING ligase substrates NRF2 and CDT1 in post-treatment tumor biopsies (CDT1; in vivo) | Pevonedistat-NEDD8 adduct in post-treatment tumor biopsies (CDT1; in vivo) | Patients with increased CDT1 expression (CDT1; post-treatment tumor biopsy) [%] | RD of pevonedistat combined with chemotherapy [1] | Growth of gastric cancer cells (gastric cancer cells) | Maximum tolerated dose of pevonedistat [2] [mg/m^2] | Recommended dose (RD) of pevonedistat ([2]; days 1, 3, 5 of a 3-week cycle) [mg/m^2] | Response rates (AGC; [4]) [%] |
| --- | --- | --- | --- | --- | --- | --- | --- | --- | --- | --- |
| CCc1c2c(nc3ccc(OC(=O)N4CCC(N5CCCCC5)CC4)cc13)-c1cc3c(c(=O)n1C2)COC(=O)[C@]3(O)CC [irinotecan] | more than 50% | around 10% | – | – | – | – | – | – | – | – |
| NS(=O)(=O)OC[C@@H]1C[C@@H](n2ccc3c(N[C@H]4CCc5ccccc54)ncnc32)C[C@@H]1O [Pevonedistat] | – | – | increase | presence | 75 | 20–25 mg/m^2 | significantly suppresses the growth | 15 | 15 | – |
| trifluridine/tipiracil | more than 50% | around 10% | – | – | – | – | – | – | – | ≤ 10 |
| Nivolumab | more than 50% | around 10% | – | – | – | – | – | – | – | ≤ 10 |
